Assay [1] relates to Escherichia coli. In words: Antibacterial activity against Escherichia coli ATCC 25922 assessed as reduction in bacterial growth at 50 uM incubated for 24 hrs by broth microdilution assay relative to control. Format: functional. The gist of the method:
(§1)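 Clinical control strains kept on cation-adjusted Mueller Hinton agar slants. Before the assay, suspensions were grown in cation-adjusted Mueller Hinton broth at 37 °C for 16–20 h at 100 rpm. Broth microdilution in 96-well format followed CLSI guidelines. Each compound was tested at 50 μM, and the result was expressed as percentage inhibition of bacterial growth.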

For another assay, the system named is Staphylococcus aureus. Put plainly: Antibacterial activity against Staphylococcus aureus ATCC 25923 assessed as bacterial growth at 50 uM incubated for 24 hrs by broth microdilution assay. Format: functional, organism-based. The gist of the method:
as §1
(In general: In broth dilution the organism is exposed to a series of concentrations in liquid medium.)

For assay [2], the system named is Escherichia coli. Put plainly: Inhibition of Escherichia coli DNA topoisomerase 4 using supercoiled pNO1 plasmid DNA as substrate assessed as enzyme residual activity at 10 uM incubated for 30 mins by fluorescence assay relative to control.
Assay [3] concerns the target DNA gyrase (Staphylococcus aureus, UniProt P0A0K8+P20831). Put plainly: Inhibition of Staphylococcus aureus DNA gyrase using relaxed pNO1 plasmid DNA as substrate incubated for 30 mins by fluorescence assay. Format: protein-complex assay.
Another assay deals with Enterococcus faecalis. In words: Antibacterial activity against Enterococcus faecalis ATCC 29212 assessed as reduction in bacterial growth at 50 uM incubated for 24 hrs by broth microdilution assay relative to control. The class given is functional. In outline:
as §1

Assay [4] concerns the target DNA gyrase (Escherichia coli, UniProt P0AES4+P0AES6). In words: Inhibition of Escherichia coli DNA gyrase using relaxed pNO1 plasmid DNA as substrate incubated for 30 mins by fluorescence assay. Format: protein-complex assay.
Assay [5] deals with Topoisomerase IV (Staphylococcus aureus) (UniProt P0C1U9+P0C1S7). In words: Inhibition of Staphylococcus aureus DNA topoisomerase 4 using supercoiled pNO1 plasmid DNA as substrate assessed as enzyme residual activity at 10 uM incubated for 30 mins by fluorescence assay relative to control. Format: protein-complex assay.
A further assay relates to Pseudomonas aeruginosa. In words: Antibacterial activity against Pseudomonas aeruginosa ATCC 27853 assessed as bacterial growth at 50 uM incubated for 24 hrs by broth microdilution assay. Format: functional, organism-based. The gist of the method:
as §1

The nature of assay [6]: Inhibition of Escherichia coli DNA topoisomerase 4 using supercoiled pNO1 plasmid DNA as substrate incubated for 30 mins by fluorescence assay.
For another assay, the target named is Topoisomerase IV (Staphylococcus aureus, UniProt P0C1S7+P0C1U9). In words: Inhibition of Staphylococcus aureus DNA topoisomerase 4 using supercoiled pNO1 plasmid DNA as substrate incubated for 30 mins by fluorescence assay. The class given is protein-complex assay.
In assay [7] the target is DNA gyrase (Staphylococcus aureus) (UniProt P0A0K8+P20831). In words: Inhibition of Staphylococcus aureus DNA gyrase using relaxed pNO1 plasmid DNA as substrate assessed as enzyme residual activity at 10 uM incubated for 30 mins by fluorescence assay relative to control. Format: protein-complex assay.
In assay [8] the target is DNA gyrase (Escherichia coli) (UniProt P0AES6+P0AES4). Put plainly: Inhibition of Escherichia coli DNA gyrase using relaxed pNO1 plasmid DNA as substrate assessed as enzyme residual activity at 10 uM incubated for 30 mins by fluorescence assay relative to control. Format: protein-complex assay.

The results in this text go back to ChEMBL document CHEMBL4373663, “New N-phenyl-4,5-dibromopyrrolamides as DNA gyrase B inhibitors” (Medchemcomm, 2019).

Calls of active or inactive are those of the source. No cut-off for these calls is given here.

Sequence of DNA gyrase (Staphylococcus aureus, UniProt P0A0K8+P20831) (P0A0K8 whole entry): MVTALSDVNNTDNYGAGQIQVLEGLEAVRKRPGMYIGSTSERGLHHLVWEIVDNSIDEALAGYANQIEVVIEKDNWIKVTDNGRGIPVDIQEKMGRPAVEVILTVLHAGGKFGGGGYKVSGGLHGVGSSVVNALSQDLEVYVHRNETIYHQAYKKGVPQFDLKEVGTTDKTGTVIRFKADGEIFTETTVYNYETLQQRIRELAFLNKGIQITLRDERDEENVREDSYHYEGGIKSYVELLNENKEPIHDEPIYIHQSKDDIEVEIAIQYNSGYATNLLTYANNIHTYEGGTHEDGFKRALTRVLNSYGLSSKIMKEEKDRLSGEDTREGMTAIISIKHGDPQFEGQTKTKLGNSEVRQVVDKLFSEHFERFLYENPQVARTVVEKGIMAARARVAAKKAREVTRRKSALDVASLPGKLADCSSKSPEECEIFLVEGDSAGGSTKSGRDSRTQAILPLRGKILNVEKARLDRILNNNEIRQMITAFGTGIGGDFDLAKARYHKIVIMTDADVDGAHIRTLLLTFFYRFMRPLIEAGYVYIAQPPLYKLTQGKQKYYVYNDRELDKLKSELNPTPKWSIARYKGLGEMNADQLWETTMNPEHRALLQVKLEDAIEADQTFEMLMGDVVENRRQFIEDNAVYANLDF
Sequence of DNA gyrase (Staphylococcus aureus, UniProt P0A0K8+P20831) (P20831 whole entry): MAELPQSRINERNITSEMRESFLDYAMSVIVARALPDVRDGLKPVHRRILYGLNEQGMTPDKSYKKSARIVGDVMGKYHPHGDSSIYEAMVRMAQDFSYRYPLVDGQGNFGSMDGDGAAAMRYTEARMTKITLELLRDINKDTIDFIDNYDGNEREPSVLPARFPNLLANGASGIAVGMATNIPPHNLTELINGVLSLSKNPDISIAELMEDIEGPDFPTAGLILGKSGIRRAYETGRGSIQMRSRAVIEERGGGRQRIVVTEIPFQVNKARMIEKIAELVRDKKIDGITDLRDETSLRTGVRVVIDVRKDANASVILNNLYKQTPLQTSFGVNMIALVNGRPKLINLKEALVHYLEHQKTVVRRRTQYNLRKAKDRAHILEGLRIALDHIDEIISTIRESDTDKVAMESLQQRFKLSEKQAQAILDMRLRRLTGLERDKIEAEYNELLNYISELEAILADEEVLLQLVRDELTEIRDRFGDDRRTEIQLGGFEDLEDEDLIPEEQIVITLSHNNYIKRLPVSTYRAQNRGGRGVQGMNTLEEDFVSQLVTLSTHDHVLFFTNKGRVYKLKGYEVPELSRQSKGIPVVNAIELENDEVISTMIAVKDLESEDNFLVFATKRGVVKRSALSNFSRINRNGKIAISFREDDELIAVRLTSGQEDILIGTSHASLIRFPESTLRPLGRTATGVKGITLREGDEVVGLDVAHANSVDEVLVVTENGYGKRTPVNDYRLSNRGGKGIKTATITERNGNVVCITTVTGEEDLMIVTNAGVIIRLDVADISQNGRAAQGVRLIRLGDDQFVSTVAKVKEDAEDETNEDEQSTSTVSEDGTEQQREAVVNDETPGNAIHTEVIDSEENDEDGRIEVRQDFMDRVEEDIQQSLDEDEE
Sequence of DNA gyrase (Staphylococcus aureus) (P0A0K8 2-644 limits assumed): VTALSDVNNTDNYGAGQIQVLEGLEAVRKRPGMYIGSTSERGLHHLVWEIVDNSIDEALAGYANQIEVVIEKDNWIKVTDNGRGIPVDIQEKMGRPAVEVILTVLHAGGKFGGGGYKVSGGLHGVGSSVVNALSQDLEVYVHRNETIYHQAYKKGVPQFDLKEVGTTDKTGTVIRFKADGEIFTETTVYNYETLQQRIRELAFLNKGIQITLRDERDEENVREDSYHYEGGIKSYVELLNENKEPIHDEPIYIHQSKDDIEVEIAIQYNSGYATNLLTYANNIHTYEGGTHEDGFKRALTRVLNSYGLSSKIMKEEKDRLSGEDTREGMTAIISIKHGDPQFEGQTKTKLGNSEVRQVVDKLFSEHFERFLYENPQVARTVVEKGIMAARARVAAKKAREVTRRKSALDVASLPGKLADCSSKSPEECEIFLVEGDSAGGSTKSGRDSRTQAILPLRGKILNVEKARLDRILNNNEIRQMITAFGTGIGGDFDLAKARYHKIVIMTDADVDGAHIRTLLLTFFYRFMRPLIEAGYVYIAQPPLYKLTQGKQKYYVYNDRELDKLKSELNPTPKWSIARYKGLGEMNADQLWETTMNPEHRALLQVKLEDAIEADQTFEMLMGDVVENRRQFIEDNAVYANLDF
Sequence of DNA gyrase (Staphylococcus aureus) (P20831 whole entry partner): as the sequence (P20831 whole entry) above
Sequence of Topoisomerase IV (P0C1U9 whole entry): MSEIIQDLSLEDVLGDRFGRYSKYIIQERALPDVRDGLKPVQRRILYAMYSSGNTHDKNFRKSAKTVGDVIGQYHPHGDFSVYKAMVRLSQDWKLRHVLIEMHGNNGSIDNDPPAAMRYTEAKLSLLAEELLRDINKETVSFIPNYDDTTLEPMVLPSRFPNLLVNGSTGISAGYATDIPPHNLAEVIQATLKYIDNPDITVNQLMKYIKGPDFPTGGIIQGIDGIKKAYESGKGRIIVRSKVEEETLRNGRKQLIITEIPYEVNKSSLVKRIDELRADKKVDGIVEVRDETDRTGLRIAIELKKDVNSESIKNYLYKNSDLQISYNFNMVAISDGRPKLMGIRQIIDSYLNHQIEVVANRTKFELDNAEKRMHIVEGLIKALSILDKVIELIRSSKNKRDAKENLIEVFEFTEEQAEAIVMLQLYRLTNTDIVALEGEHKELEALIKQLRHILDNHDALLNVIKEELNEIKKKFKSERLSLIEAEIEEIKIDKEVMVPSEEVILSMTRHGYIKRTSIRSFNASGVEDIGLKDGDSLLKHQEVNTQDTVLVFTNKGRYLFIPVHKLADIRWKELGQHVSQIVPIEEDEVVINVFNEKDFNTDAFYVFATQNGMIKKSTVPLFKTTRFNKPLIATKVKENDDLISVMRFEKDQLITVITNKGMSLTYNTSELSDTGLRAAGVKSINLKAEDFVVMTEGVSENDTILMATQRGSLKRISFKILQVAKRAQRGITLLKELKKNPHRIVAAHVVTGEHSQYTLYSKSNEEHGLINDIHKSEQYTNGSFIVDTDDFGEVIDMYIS
Sequence of Topoisomerase IV (P0C1S7 whole entry): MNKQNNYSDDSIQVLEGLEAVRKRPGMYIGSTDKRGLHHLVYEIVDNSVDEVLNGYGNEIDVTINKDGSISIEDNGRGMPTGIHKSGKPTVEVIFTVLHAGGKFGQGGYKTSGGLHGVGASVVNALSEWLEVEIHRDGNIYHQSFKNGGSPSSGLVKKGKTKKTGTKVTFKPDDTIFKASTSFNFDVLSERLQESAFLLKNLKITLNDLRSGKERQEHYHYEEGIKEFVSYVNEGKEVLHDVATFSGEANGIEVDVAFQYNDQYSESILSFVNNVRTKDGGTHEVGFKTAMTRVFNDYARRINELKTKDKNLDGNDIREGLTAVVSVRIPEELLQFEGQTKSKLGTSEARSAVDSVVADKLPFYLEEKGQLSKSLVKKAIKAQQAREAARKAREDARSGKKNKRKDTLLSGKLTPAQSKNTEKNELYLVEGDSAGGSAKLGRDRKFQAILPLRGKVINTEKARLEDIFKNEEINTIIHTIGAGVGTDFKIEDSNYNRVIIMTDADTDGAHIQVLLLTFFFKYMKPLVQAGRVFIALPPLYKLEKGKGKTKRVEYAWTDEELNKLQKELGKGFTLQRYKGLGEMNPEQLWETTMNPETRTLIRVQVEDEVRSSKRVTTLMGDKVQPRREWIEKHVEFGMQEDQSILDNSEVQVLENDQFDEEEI

For the molecule `Cc1nc(-c2cc(NC(=O)Cc3n[nH]c(=O)o3)ccc2NC(=O)c2cc(Br)c(Br)[nH]2)no1`, the inhibition entry in the assay on Escherichia coli [1], in the assay with Staphylococcus aureus, in the assay on Enterococcus faecalis and in the assay on Pseudomonas aeruginosa was “inactive” each time. Also, the results for the Activity (with Escherichia coli [2]; in assay [5]) were 91% and 60%, respectively. Moreover, the IC50 (in general, the midpoint of a concentration-inhibition curve) stood at 11 µM at DNA gyrase [3] and 0.045 µM against DNA gyrase [4].

Turning to `Cc1nc(-c2cc(NC(=O)CC(=O)O)ccc2NC(=O)c2cc(Br)c(Br)[nH]2)no1`, the inhibition result in the assay on Escherichia coli [1], in the assay on Staphylococcus aureus, with Enterococcus faecalis and in the assay on Pseudomonas aeruginosa was “inactive” in each case. Besides, the IC50 in [6] was determined as 11 µM; at DNA gyrase [3], 1.4 µM; at Topoisomerase IV, 14 µM; at DNA gyrase [4], 0.02 µM.

Take `Cc1nc(-c2cc(NC(=O)CC(=O)NN)ccc2NC(=O)c2cc(Br)c(Br)[nH]2)no1`: the inhibition (in general, the change of the read-out against control, counted positive when it falls) at 50 µM in the assay on Escherichia coli [1] (ATCC 25922, 24 h) came to 16%. Besides, the inhibition entry in the assay on Staphylococcus aureus, in the assay on Enterococcus faecalis and in the assay on Pseudomonas aeruginosa was “inactive” each time. The Activity came to 88% with Escherichia coli [2], 80% in [7] and 98% in assay [5]. This molecule showed an IC50 on DNA gyrase [4] of 0.14 µM.

On to `O=C(O)COc1ccc(NC(=O)c2cc(Br)c(Br)[nH]2)c(OCc2ccccc2)c1`, for which the inhibition result with Escherichia coli [1], in the assay with Staphylococcus aureus and in the assay with Pseudomonas aeruginosa was “inactive” in each case. For the same molecule, the results for the Activity (in the assay on Escherichia coli [2]; in [7]; in [5]) were 84%, 87% and 92%, respectively. Moreover, the inhibition at 50 µM in the assay with Enterococcus faecalis (ATCC 29212, 24 h) was found to be 25%. In addition, the half-maximal inhibitory concentration (IC50) against DNA gyrase [4] is 0.86 µM.

Take `NNC(=O)COc1ccc(NC(=O)c2cc(Br)c(Br)[nH]2)cc1`: the Activity in [8] was 100%.

As to `O=C(Nc1ccc(OCc2n[nH]c(=O)o2)cc1)c1cc(Br)c(Br)[nH]1`, the inhibition entry with Escherichia coli [1], in the assay on Staphylococcus aureus, in the assay on Enterococcus faecalis and in the assay on Pseudomonas aeruginosa was “inactive” in each case. In addition, the IC50 against DNA gyrase [4] was 8.6 µM.

Turning to `NNC(=O)COc1ccc(NC(=O)c2cc(Br)c(Br)[nH]2)c(OCc2ccccc2)c1`, the Activity in assay [8] was found to be 100%.

As for `O=C(Nc1ccc(OCc2n[nH]c(=O)o2)cc1OCc1ccccc1)c1cc(Br)c(Br)[nH]1`, the inhibition result in the assay on Escherichia coli [1], in the assay with Staphylococcus aureus, in the assay on Enterococcus faecalis and in the assay with Pseudomonas aeruginosa was “inactive” throughout. The Activity in assay [8] stood at 85%.

In the case of `COC(=O)CC(=O)Nc1ccc(NC(=O)c2cc(Br)c(Br)[nH]2)c(-c2noc(C)n2)c1`, the inhibition result in the assay on Escherichia coli [1], in the assay on Staphylococcus aureus, in the assay on Enterococcus faecalis and with Pseudomonas aeruginosa was “inactive” each time. The results for the Activity (in the assay with Escherichia coli [2]; in assay [5]) were 72% and 100%, respectively. The IC50 against DNA gyrase [3] was determined as 63 µM; against DNA gyrase [4], 0.086 µM.

On to `COC(=O)COc1ccc(NC(=O)c2cc(Br)c(Br)[nH]2)c(OCc2ccccc2)c1`, for which the Activity in assay [8] turned out to be 100%.
